Results published in the array DNA melting data of Ke et al. (doi:10.1101/2024.01.08.574731).

Legend:
[1] = melting temperature; fluorescence melt of hairpins on a sequencing array, two-state fit, raised by 9.35 °C to match UV melts; details: sodium 0.088 M
How it was run: (§1)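 Folding enthalpy and melting temperature were estimated with bootstrapped two-state fits and combined across four replicates by inverse-variance weighting, with fitted temperatures raised by 9.35 °C to match UV melts. The data were Cy3 fluorescence of library hairpins, with annealed Cy3 and quencher oligos, on a sequenced MiSeq flow cell in 50 mM Na-HEPES pH 8.0, 25 mM NaCl, imaged in 2.5 °C steps up to 60 °C and normalised to pre-quench Cy3 and control constructs.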

[2] = folding enthalpy; higher = less favourable; fluorescence melt of hairpins on a sequencing array, two-state fit; details: sodium 0.088 M
How it was run: as §1

| Sequence | Tm [1] | folding enthalpy [2] |
| --- | --- | --- |
| GTATGAGAAATCATAC ((((((....)))))) | 44.4 °C | -31.4 kcal/mol |
| GCCACCGAAAGGTGAGGC ((((((....)))..))) | 54.9 °C | -14.1 kcal/mol |
| GTGCCGGGAAACCGACAC (((.(((....))).))) | 52.9 °C | -33.5 kcal/mol |
| GAAGGGCGAAAGCCATTC (((.(((....))).))) | 57.1 °C | -22.2 kcal/mol |
| GTTTCCGAAAGGAGCAAC ((((((....)))..))) | 26.8 °C | -11.8 kcal/mol |
| GGGCGGGGAAACTCGCCC (((((.(....).))))) | 67.4 °C | -41.3 kcal/mol |
| GATCGGCAGTCCGATC ((((((....)))))) | 56.7 °C | -37.7 kcal/mol |
| GCGTTCGAAAGAAACCGC ((((((....)))..))) | 36.9 °C | -25.2 kcal/mol |
| CGTAGCGGAAACGCCACG (((.(((....))).))) | 46.9 °C | -32 kcal/mol |
| GGACCCGGAAACGGACCC ((..(((....)))..)) | 32.7 °C | -13.8 kcal/mol |
| GCTGAGGGAAACCTCAAC (.(((((....))))).) | 36.6 °C | -18.9 kcal/mol |
| CGGACGGAAACGTTTCCG ((((((....)))..))) | 46.4 °C | -12.5 kcal/mol |
| GGAGACCGAAAGGTATCC (((.(((....))).))) | 61.4 °C | -41.4 kcal/mol |
| GGCGACGAAAGTCTAGCC ((((((....)))..))) | 54.5 °C | -28.6 kcal/mol |
| GATCCGCTAACGGATC ((((((....)))))) | 58.8 °C | -37.2 kcal/mol |
| GTGTGTCGAAAGACGCAC (((.(((....))).))) | 61.4 °C | -37.7 kcal/mol |
| GGAATACGAAAGTACTCC (((.(((....))).))) | 39.5 °C | -27.4 kcal/mol |
| GGCAGTGGAAACGTTGCC ((((..(....)..)))) | 49.1 °C | -28.9 kcal/mol |
| GATCTTACCGAAGATC ((((((....)))))) | 42.9 °C | -33 kcal/mol |

| Sequence | Tm [1] | folding enthalpy [2] |
| --- | --- | --- |
| GCCACGGGAAACCGTAGC ((.((((....)))).)) | 46.6 °C | -23.2 kcal/mol |
| GGGGTTACGAAAGTACCC (((..(((....)))))) | 51.4 °C | -22.8 kcal/mol |
| GCGGCCACGAAAGTGCGC (((..(((....)))))) | 52.7 °C | -17.4 kcal/mol |
| GTTCCCGAAAGGGGGAAC ((((((....)))..))) | 48.4 °C | -19.3 kcal/mol |
| GTGCACGGAAACACGCAC ((((..(....)..)))) | 41.1 °C | -29.2 kcal/mol |
| GCTACCGAAAGGTGCAGC ((((((....)))..))) | 43.5 °C | -12.6 kcal/mol |
| GACGGGGGAAACCTCGTC ((((.((....)).)))) | 55.1 °C | -31.7 kcal/mol |
| GCCACCCCGAAAGGGGGC (((..(((....)))))) | 55.8 °C | -11.4 kcal/mol |
| GCCTCGCGAAAGCTAGGC ((((.((....)).)))) | 65.2 °C | -33 kcal/mol |
| GTGCAGCGAAAGCTCCAC (((.(((....))).))) | 44.7 °C | -21.8 kcal/mol |
| GTGGTCGAAAGACCCAC ((((((....))).))) | 51.1 °C | -13.2 kcal/mol |
| GTATCTGGAAACAGGTAC (((.(((....))).))) | 42.7 °C | -36.2 kcal/mol |
| GGAATCGGAAACGATCCC ((.((((....)))).)) | 45.5 °C | -25.9 kcal/mol |
| GTACGTCGAAAGACTTAC (((.(((....))).))) | 39.3 °C | -25.7 kcal/mol |
| GATCAATGCGTTGATC ((((((....)))))) | 50.9 °C | -45.6 kcal/mol |
| GTATCGGGAAACCGATGC (.(((((....))))).) | 53.3 °C | -22.2 kcal/mol |
| GCGCAAGGAAACTTGTGC ((.((((....)))).)) | 54.9 °C | -48.9 kcal/mol |
| GTAAACGGAAACGTTTAC (((((((....))))))) | 57.8 °C | -47.3 kcal/mol |
| GATCCGAGTCGGATC ((((((...)))))) | 59.5 °C | -35 kcal/mol |
